In the array DNA melting data of Ke et al. (doi:10.1101/2024.01.08.574731) one finds folding enthalpy and Tm data, which are given here for 30 sequences.

The nature of data set [1]: folding enthalpy; higher = less favourable; fluorescence melt of hairpins on a sequencing array, two-state fit. Conditions: sodium 0.088 M. An outline of the steps:
(§1)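 Melting temperature and folding enthalpy were obtained by bootstrapped two-state fitting. Fits used Cy3 fluorescence of library hairpins with annealed Cy3 and quencher oligos on a sequenced MiSeq flow cell, imaged in 50 mM Na-HEPES pH 8.0, 25 mM NaCl in 2.5 °C steps up to 60 °C and normalised to pre-quench Cy3 and control constructs. Four replicates were combined by inverse-variance weighting, and fitted temperatures were raised by 9.35 °C to match UV melts.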

Data set [2] is described as follows: melting temperature; fluorescence melt of hairpins on a sequencing array, two-state fit, raised by 9.35 °C to match UV melts. To be noted: sodium 0.088 M. An outline of the steps: as §1

In the case of GCTTGTTCGAAAGAAAGC (((..(((....)))))), the folding enthalpy in data set [1] is -16.2 kcal/mol. The Tm in data set [2] was determined as 26.5 °C.
With GCTTTAGAAATAAAGC ((((((....)))))), in data set [1], the folding enthalpy was -31.4 kcal/mol. For the same sequence, the Tm in data set [2] was determined as 45.1 °C.
Regarding GCTTTAGGAAACCAAAGC (((((.(....).))))), the folding enthalpy in data set [1] was -28.3 kcal/mol. Also, in data set [2], the Tm was 35.4 °C.
Take GCTTTCCGAAAGGAAGC (((.(((....)))))): the folding enthalpy in data set [1] was -21.1 kcal/mol. Besides, the Tm in data set [2] came to 52.3 °C.
Turning to GCTTTCGAAAGAAAAGC ((((((....))).))), the folding enthalpy in data set [1] is -31.3 kcal/mol. Moreover, the Tm in data set [2] came to 46.6 °C.
Take GCTTTCGAAAGAACTAGC ((((((....)))..))): the folding enthalpy in data set [1] was -12.3 kcal/mol. The Tm in data set [2] came out at 25.4 °C.
Turning to GCTTTCGAAAGAATAGC ((((((....))).))), in data set [1], the folding enthalpy is -23.9 kcal/mol. In addition, the Tm in data set [2] worked out at 38.2 °C.
As to GCTTTCGGAAACGAAAGC (((((((....))))))), in data set [1], the folding enthalpy was -43.1 kcal/mol. Besides, in data set [2], the Tm was found to be 68 °C.
For the sequence GCTTTCGGAAACGAGAGC (((.(((....))).))), the folding enthalpy in data set [1] was -47 kcal/mol. Besides, the Tm in data set [2] was determined as 49.1 °C.
The corresponding values for GCTTTGACGAAAGTCAGC (((..(((....)))))) are -12 kcal/mol and 33.2 °C.
As to GCTTTGCCGAAAGGCAGC (((..(((....)))))), the folding enthalpy in data set [1] was -8.46 kcal/mol. Also, in data set [2], the Tm was determined as 35.8 °C.
For the sequence GCTTTGCGAAAGCAAGC (((.(((....)))))), the folding enthalpy in data set [1] was -15.2 kcal/mol. Moreover, the Tm in data set [2] worked out at 53.2 °C.
For the sequence GCTTTGCGAAAGCAATGC ((.((((....)))).)), the folding enthalpy in data set [1] is -27.5 kcal/mol. For the same sequence, the Tm in data set [2] came out at 60.9 °C.
The like results for GCTTTGCGAAAGCAGAGC (((.(((....))).))) were, in that order, -43.8 kcal/mol and 56.5 °C.
The like results for GCTTTGCGAAAGCATCGC ((..(((....)))..)) were, in that order, -13.7 kcal/mol and 48.7 °C.
As for GCTTTGCGAAAGCATTGC ((..(((....)))..)), the folding enthalpy in data set [1] is -19.3 kcal/mol. Also, in data set [2], the Tm amounted to 40.9 °C.
Turning to GCTTTGGAAACAAAGC ((((((....)))))), the folding enthalpy in data set [1] is -38.1 kcal/mol. Besides, the Tm in data set [2] came to 57.4 °C.
Regarding GCTTTGGCGAAAGCCAGC (((..(((....)))))), the folding enthalpy in data set [1] was -10.1 kcal/mol. In data set [2], the Tm was determined as 38.2 °C.
For the sequence GCTTTGGGAAACCAAGGC ((.((((....)))).)), in data set [1], the folding enthalpy is -29.7 kcal/mol. Also, the Tm in data set [2] is 47.8 °C.
For GCTTTTACGAAAGTAAGC (((..(((....)))))), the folding enthalpy in data set [1] was -14.7 kcal/mol. In addition, the Tm in data set [2] is 33.2 °C.
Turning to GCTTTTCGAAAGAACAGC (((.(((....))).))), in data set [1], the folding enthalpy was -31.8 kcal/mol. Besides, in data set [2], the Tm stood at 42.8 °C.
Regarding GGAAAACGAAAGTTCTCC (((.(((....))).))), in data set [1], the folding enthalpy was -24.8 kcal/mol. Moreover, in data set [2], the Tm is 35.7 °C.
The like results for GGAAAACGAAAGTTTCC (((.(((....)))))) were, in that order, -21.7 kcal/mol and 44.1 °C.
As to GGAAAAGCGAAAGCTTCC (((..(((....)))))), the folding enthalpy in data set [1] is -15.1 kcal/mol. For the same sequence, the Tm in data set [2] was determined as 40.5 °C.
The corresponding values for GGAAAAGGAAACTTTTCC (((((((....))))))) are -39.6 kcal/mol and 52.7 °C.
Regarding GGAAACGAAAGTTGTTCC ((((((....)))..))), the folding enthalpy in data set [1] was -9.91 kcal/mol. For the same sequence, in data set [2], the Tm is 24.9 °C.
The corresponding values for GGAAACGAAAGTTTTCC ((((((....))).))) are -20.4 kcal/mol and 46.2 °C.
With GGAAACGGAAACATTTCC (((((.(....).))))), the folding enthalpy in data set [1] was -28.4 kcal/mol. Moreover, the Tm in data set [2] was 31.3 °C.
As for GGAAACGGAAACGTTTTC (.(((((....))))).), the folding enthalpy in data set [1] is -28.3 kcal/mol. The Tm in data set [2] came to 46.8 °C.
The corresponding values for GGAAACTCGAAAGAGTCC (((..(((....)))))) are -14.3 kcal/mol and 33.8 °C.
